Data set [1] relates to Trypanosoma cruzi. Nature of the data set: Antitrypanosomal activity against Trypanosoma cruzi trypomastigotes measured after 24 hrs by resazurin dye based assay. Type of data set: functional, organism-based. Put shortly:
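Cell-derived trypomastigotes, 1 × 10^6/well, exposed 24 h at 37 °C; viability by resazurin read at 570 nm; benznidazole as standard; IC50 calculated.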

The test system of data set [2] is Trypanosoma cruzi. The experiment in a line: Antitrypanosomal activity against Trypanosoma cruzi amastigotes infected in peritoneal macrophages (unknown origin) measured after 48 hrs by resazurin dye based assay. Type of data set: functional, organism-based.
Data set [3] in a line: Cytotoxicity against mouse L929 cells measured after 48 hrs by MTT assay. Type of data set: cell-based. Put shortly:
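NCTC clone L929 cells, 6 × 10^4/well, incubated with compound 48 h at 37 °C; viability by MTT at 570 nm; CC50 taken as 50% cytotoxic concentration; highest concentration 200 μM.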

A short description of data set [4]: Selectivity index, ratio of CC50 for mouse L929 cells to IC50 for Trypanosoma cruzi trypomastigotes. Type of data set: toxicity. To be noted: read-out: Ratio CC50/IC50. Put shortly:
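Ratio of the mammalian CC50 (L929, MTT, 48 h) to the IC50 against trypomastigotes (resazurin, 24 h).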

Data set [5] in a line: Selectivity index, ratio of CC50 for mouse L929 cells to IC50 for Trypanosoma cruzi amastigotes infected in peritoneal macrophages (unknown origin). Type of data set: toxicity. To be noted: read-out: Ratio CC50/IC50. Put shortly:
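Ratio of the L929 CC50 (MTT, 48 h) to the intracellular amastigote IC50 (infected peritoneal macrophages, 48 h).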

Data set [6] relates to Trypanosoma cruzi. The experiment in a line: Antitrypanosomal activity against Trypanosoma cruzi amastigotes infected in peritoneal macrophages (unknown origin) assessed as elimination of parasite at 100 uM by optical microscopic analysis. Type of data set: functional, organism-based. Put shortly: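 Peritoneal macrophages infected with T. cruzi trypomastigotes (ratio 10:1) and treated at 100 μM. Infected untreated macrophages served as control. Parasite clearance was judged by optical microscopy at 1000× magnification.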

Data set [7] has as its system Trypanosoma cruzi. The experiment in a line: Disruption of plasma membrane integrity in Trypanosoma cruzi trypomastigotes at antitrypanosomal IC50 measured after 120 mins by Sytox green dye based fluorescence assay. Type of data set: functional, organism-based. Put shortly:
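Trypomastigotes (2 × 10^6/well) with 1 μM SYTOX Green, compound at IC50, fluorescence followed 120 min at ex 485/em 520 nm; 0.5% Triton X-100 gives maximal permeabilization; compound background and DMSO controls; duplicates, at least two independent assays.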

The subject of data set [8] is Trypanosoma cruzi. Nature of the data set: Induction of plasma membrane electric potential depolarization in Trypanosoma cruzi trypomastigotes at antitrypanosomal IC50 measured after 60 mins by DiSBAC2(3) dye based flow cytometry. Type of data set: functional, organism-based. Put shortly: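 Trypomastigotes (2 × 10^6/well) exposed at IC50 for 60 min at 37 °C, then 0.2 μM DiSBAC2(3) added and read by flow cytometry; gramicidin D 0.5 μg/mL defined 100%, untreated 0%; at least two independent assays in duplicate.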

Data set [9] relates to Trypanosoma cruzi. The experiment in a line: Induction of reactive oxygen species generation in Trypanosoma cruzi trypomastigotes at antitrypanosomal IC50 measured after 60 to 120 mins by H2DCFDA dye based fluorescence assay. Type of data set: organism-based. The settings on record: in vitro. Put shortly: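 Trypomastigotes incubated with compound at IC50 for 60 and 120 min, then 20 μM H2DCFDA 15 min at 37 °C; fluorescence ex 485/em 520 nm; 10 mM sodium azide positive control, untreated negative; compound background and DMSO controls.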

For data set [10], the system named is Trypanosoma cruzi. The experiment in a line: Induction of mitochondrial membrane potential depolarization in Trypanosoma cruzi trypomastigotes at antitrypanosomal IC50 measured after 2 hrs by JC1 dye based flow cytometry. Type of data set: functional, organism-based.
In data set [11] the test system is Trypanosoma cruzi. Nature of the data set: Induction of mitochondrial membrane potential depolarization in Trypanosoma cruzi trypomastigotes at antitrypanosomal IC50 measured after 2 hrs by DAPI/Mito tracker red dye based fluorescence microscopic analysis. Type of data set: functional, organism-based. Put shortly:
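Treated trypomastigotes costained with 10 μM DAPI and 1 μM MitoTracker Red CM-H2XROS, 30 min at 37 °C in the dark, then fluorescence microscopy; CCCP positive control, untreated parasites as reference.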

Where [12] appears, read: Trypanosoma cruzi, 24 h, read-out: IC50.
Where [13] appears, read: Trypanosoma cruzi, 48 h, read-out: IC50.

The values below come from ChEMBL document CHEMBL4316656, “Antitrypanosomal Activity of Acetogenins Isolated from the Seeds of Porcelia macrocarpa Is Associated with Alterations in Both Plasma Membrane Electric Potential and Mitochondrial Membrane Potential” (J Nat Prod, 2019).

Structures are written as SMILES. Activity calls are given as the source filed them. The rule behind the calls is not given here. Some results are limits rather than exact numbers.

In the case of `O=C(Cn1ccnc1[N+](=O)[O-])NCc1ccccc1` [BENZNIDAZOLE], the figures for the IC50 in the data set on Trypanosoma cruzi [1] (setting [12]) and in the data set with Trypanosoma cruzi [2] (setting [13]) were 5.5 µM and 18.7 µM, respectively.
For `C=CCCCCCCC#CCCCCCCCCCC[C@@H]1C(=O)O[C@H](C)[C@@H]1O`, the IC50 with Trypanosoma cruzi [1] (setting [12]) was found to be 7.8 µM; in the data set on Trypanosoma cruzi [2] (setting [13]) it was 58.3 µM. The same compound returned a CC50 at 48 h in [3] greater than 200 µM. In addition, the selectivity ratio in data set [4] is greater than 25.6; in data set [5], greater than 3.4.
Consider `C=CCCCCCCC#CCCCCCCCCCCC1=C(O)[C@@H](C)OC1=O`, for which the results for the half-maximal inhibitory concentration (IC50) in the data set on Trypanosoma cruzi [1] (setting [12]) and with Trypanosoma cruzi [2] (setting [13]) were 3.6 µM and 27.7 µM, respectively. In [3], this compound yielded a CC50 at 48 h greater than 200 µM. Also, the values for the selectivity ratio in data set [4] and in data set [5] were greater than 55.6 and greater than 7.2, respectively. For the same compound, the outcome in the data set with Trypanosoma cruzi [6], in the data set on Trypanosoma cruzi [8], with Trypanosoma cruzi [10] and with Trypanosoma cruzi [11] was Active. Besides, in the data set on Trypanosoma cruzi [7], the result was inactive. For the same compound, in the data set with Trypanosoma cruzi [9], the Activity entry is given as “Non-Toxic”.
For `CCCCCCCCCCCCCCCCCC(=O)O` [STEARIC ACID], the 50% inhibitory concentration (IC50) result in the data set on Trypanosoma cruzi [1] and with Trypanosoma cruzi [2] was “Not Active” in each case.
In the case of `CCCCCCCCCCCCCCCCCCCC[C@@H]1C(=O)O[C@H](C)[C@@H]1O`, the half-maximal inhibitory concentration (IC50) entry with Trypanosoma cruzi [1] and in the data set with Trypanosoma cruzi [2] was “Not Active” throughout.
For the compound `CCCCCCCCC#CCCCCCCCC(=O)O`, the IC50 is 27.6 µM with Trypanosoma cruzi [1] (setting [12]) and “Not Active” in the data set on Trypanosoma cruzi [2]. The compound also displayed a CC50 at 48 h in [3] greater than 200 µM. Further, in data set [4], the selectivity ratio was greater than 7.2.
For `C=CCCCCCCC#CCCCCCCCCCCC1=C(O)C(=C)OC1=O`, the IC50 in the data set on Trypanosoma cruzi [1] (setting [12]) stood at 0.4 µM; in the data set with Trypanosoma cruzi [2] (setting [13]), 23 µM. In [3], it took 80 µM to reach half-maximal cytotoxicity (CC50 at 48 h). Moreover, the figures for the selectivity ratio in data set [4] and in data set [5] were 200 and 3.5, respectively. For the same compound, the result with Trypanosoma cruzi [6], in the data set with Trypanosoma cruzi [8], in the data set with Trypanosoma cruzi [10] and in the data set on Trypanosoma cruzi [11] was Active. Also, the result in the data set with Trypanosoma cruzi [7] was inactive. The Activity result in the data set on Trypanosoma cruzi [9] is “Non-Toxic”.
